Screening data from PubChem.
CaV13 FRET inh = Disruptors of the CACNA1D IQ motif to Ca2+-dependent inactivation inhibitor domain association, primary screening, Förster resonance energy transfer in intact living …. HEK cells, CFP/YFP FRET ICDI-IQ, plate reader, 10 min; percent FRET-ratio fall versus neutral wells. inhibition, % at 12.3 µM. hit rate 0.098% among 340,000;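 active = mean replicate inhibition of at least 30% and at least 1% of replicates passing that level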;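 also: 0% = median of the neutral control wells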
F508del corr = correctors of CFTR F508del function in bronchial epithelial cells; hit rate 0.36% among 350,000; AID 720511; activity (quench increase), % at 7.58 µM; CFBE cells, YFP halide quenching; stimulated with forskolin plus potentiator P3; % fluorescence drop versus neutral controls;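 active = mean added fluorescence quench of at least 8% versus neutral control, with both replicates also reaching 8%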;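 also: cells transiently co-express mutant CFTR-F508del with the halide-sensitive YFP; corrector assay measuring rescue of mutant channel to the surface after 24 h compound exposure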
Ecoli rRNA inh = inhibitors of bacterial rRNA selective over humanized ribosomes; E. coli WT GFP vs humanized-ribosome RFP mutants, fluorescence, 24 h; hits give low values; DMSO median 0, no signal -100; GFP signal change (wild-type ribosome), % (concentration not given with the values); hit rate 1.6% among 350,000;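 active = significant combined selectivity score with lowered wild-type GFP, culture density cut under 30%, mutant RFP and density less affected; inactive = any of these conditions unmet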
Cneo AK release = causes C. neoformans cell lysis; hit rate 0.2% among 360,000; AID 651654; lysis activity, % at 15 µM; adenylate kinase release luminescence, 4 h; normalised: neutral wells 0, clomiphene wells 100;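 active = mean lysis activity across replicates of at least 80%, whatever share of replicates individually reach that level; inactive = mean lysis activity below 80%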
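Assay system: C. neoformans cells. Amount: yeast cell density of 5 × 10^6 cells/mL. Technique: AK luminescence. Buffer or medium: YPD. Times: static 4 h at 37 °C with compound, 1 h detection. Dosing: single-point compound dose. Read-out: lysis from increased AK signal.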
The depositor's hits bear a star; nt = no result given. A selection: hits, their analogues and other compounds. The true share with any hit is near 1.7%.

SMILES | CaV13 FRET inh | F508del corr | Ecoli rRNA inh | Cneo AK release
O=C(CCc1ccccc1)Nc1sc2c(c1C(=O)O)CCCC2 | -1.9 | -0.3 | -31.8* | 0.4
CSc1ccc(/C=C/c2ccc3cccc(O)c3n2)cc1 | -6.5 | -0.7 | -30.2* | nt
CN(c1ccccc1)c1nc(N)c([N+](=O)[O-])c(N2CCCC2)n1 | -2.4 | -1.2 | -26.7* | -0.3
CCOC(=O)c1c(C)[nH]c(C(=O)N/N=C\c2ccccc2O)c1C | -4.8 | 21.5* | -12.2 | -0.8
O=C(NCc1nnnn1-c1ccc(F)cc1)c1ccc([N+](=O)[O-])o1 | -15.4 | -7.1 | -13.8 | nt
Cc1noc(C)c1S(=O)(=O)N(C)C[C@@H]1Oc2ccc(NC(=O)CCN3CCOCC3)cc2CC(=O)N([C@@H](C)CO)C[C@H]1C | nt | -3.5 | 3.7 | nt
O=C(COC(=O)C12CC3CC(CC(O)(C3)C1)C2)Nc1ccc(Cl)cc1F | -7.3 | 2.3 | 5.0 | -1.0
Cc1cccn2c(=O)c3cc(C#N)c(=N)n(Cc4cccnc4)c3nc12 | 0.4 | nt | nt | 1.4
O=C(NC[C@H]1[C@H](c2ccccc2)[C@H](CO)N1C(=O)Cc1cccnc1)C1CCC1 | nt | 1.3 | 2.6 | 81.1*
COc1ccc(OC(=O)N(C)C[C@@H]2OCc3cn(nn3)CCCC(=O)N([C@H](C)CO)C[C@@H]2C)cc1 | nt | 2.2 | 0.2 | nt
O=C(C[C@H]1C[C@H]2c3cc(NS(=O)(=O)c4ccc(F)cc4)ccc3O[C@H]2[C@@H](CO)O1)N1CCOCC1 | nt | 2.0 | -0.1 | 1.6
CN(CC(=O)Nc1ccc(Cl)cc1)CC(=O)Nc1ccc(C(N)=O)cc1 | 1.5 | -1.1 | 1.2 | nt
CCC(=O)N1CC[C@@H]2[C@H](CO)Nc3ccc(-c4ccccc4)cc3[C@@H]21 | nt | -0.1 | -0.6 | -1.1
CN(C)C(=O)c1ccc(-c2ccc([C@@H]3[C@@H](CO)N4C(=O)CN(C(=O)C5CCCC5)C[C@@H]34)cc2)cc1 | nt | -1.4 | 1.8 | nt
COc1ccccc1/C=C1\SC(=S)N(CCC(=O)Nc2cccc(O)c2)C1=O | -2.4 | 0.8 | -30.9* | -0.9
Nc1nc(Nc2ccccc2)nc(NCc2ccccc2)c1[N+](=O)[O-] | -13.7 | -2.4 | -15.0* | nt
COc1ccccc1OCCn1cc(C=O)c2ccccc21 | 11.6 | 0.5 | -2.0 | 0.5
C[C@H](CO)N1C[C@H](C)[C@@H](CN(C)Cc2ccc(Oc3ccccc3)cc2)Oc2c(NC(=O)Nc3ccccc3)cccc2C1=O | nt | 2.5 | -2.0 | -5.7
N/C(Cc1ccc(Cl)cc1Cl)=N\OC(=O)c1ccccc1 | -4.1 | -5.0 | -30.6* | nt
CC(C)C(OC(=O)c1ccccc1)c1nccc2ccccc12 (stereo not drawn) | -4.7 | 0.2 | -28.1* | -1.4
C[C@@H]1CN(C)C(=O)c2cc(NS(C)(=O)=O)ccc2O[C@H]1CN(C)S(C)(=O)=O | nt | nt | -1.8 | nt
CN(CCO)c1ccc(C=NNc2ccc([N+](=O)[O-])cc2S(=O)(=O)Nc2ccccc2C(=O)O)cc1 | -9.9 | 1.0 | -14.1* | -3.7
N#Cc1c2ccc(OCC(=O)NCc3ccco3)cc2n2ccccc12 | -8.7 | -2.0 | -2.1 | 0.9
O=C(c1ccncc1)N1CC(=O)N2[C@H](CO)[C@H](c3ccc(-c4cccnc4)cc3)[C@H]2C1 | nt | 0.6 | 4.6 | nt
Cn1c(N)c(C(=O)COC(=O)Cc2ccc(Cl)c(Cl)c2)c(=O)n(C)c1=O | -3.5 | -3.0 | -34.9* | -4.6
SMILES | CaV13 FRET inh | F508del corr | Ecoli rRNA inh | Cneo AK release
O=C(C1=C(Nc2ccccc2)c2ccccc2S(=O)(=O)N1)c1ccccc1 | -6.5 | nt | -19.4* | nt
Cc1nc(C)c(C(=O)N2CCCC(C(=O)c3cc(F)ccc3F)C2)s1 (stereo not drawn) | -6.0 | -3.1 | -0.5 | 0.1
COc1ccccc1-c1ccc([C@H]2[C@@H](C#N)N(C(=O)CN(C)C)[C@@H]2CO)cc1 | nt | 0.8 | 2.2 | -3.2
Cc1cccc(OCC(=O)NNC(=O)c2ccc([N+](=O)[O-])cc2)c1 | 9.5 | -0.1 | 14.2 | -1.5
CCOc1ccc(NC(=O)CN(C)C(=O)c2cccc3ccccc23)cc1OCC | -6.6 | 0.9 | -1.6 | nt
Cc1cc(C(=O)CN2C(=O)C(=O)N(Cc3ccccc3)C2=O)c(C)n1Cc1ccccc1 | -6.2 | 9.4* | 1.6 | -1.1
COc1cc2[nH]c(=S)nc(NCCc3ccc(C)cc3)c2cc1OC | 5.8 | -3.7 | -26.4* | nt
O=C(NC(=S)Nc1ccc(-c2ccccc2)cc1)c1ccccc1 | -6.7 | 10.2* | 0.8 | 1.6
C[C@@H]1CN([C@@H](C)CO)C(=O)Cc2cc(NC(=O)C3CC3)ccc2O[C@H]1CN(C)C(=O)Nc1ccc(F)cc1 | nt | -1.2 | 2.9 | 1.1
CCCCn1nc(NC(=O)CC)c2cc3cc(OC)ccc3nc21 | -0.9 | 9.6* | 8.0 | 0.2
CO[C@H]1CN(C)C(=O)c2cc(NC(=O)NC(C)C)ccc2OC[C@@H](C)N(Cc2ccc(-c3ccccn3)cc2)C[C@H]1C | nt | 4.3 | 1.0 | -3.0
C[C@@H]1CN([C@@H](C)CO)C(=O)Cc2cc(NC(=O)Nc3ccc(C(F)(F)F)cc3)ccc2O[C@H]1CN(C)C(=O)Nc1ccccc1 | nt | 9.3* | -0.4 | -1.4
COC(=O)c1sc(-c2ccc(Cl)cc2)cc1N | -2.7 | -0.8 | -1.4 | 8.9
COCC#Cc1ccc2c(c1)O[C@@H](CN(C)Cc1ccccn1)[C@H](C)CN([C@@H](C)CO)S2(=O)=O | nt | 1.9 | -6.2 | -1.2
CCN(CC)CCCNC(=S)N1CCN(c2nc(-c3ccccc3)cs2)CC1 | -4.8 | -7.4 | -21.8* | 0.0
COc1cc(Br)cc(CN2CCN(C/C=C/c3ccccc3)CC2)c1O | -7.1 | -0.9 | -33.6* | -2.1
Cc1noc(C)c1S(=O)(=O)N(C)C[C@@H]1OCCCC[C@@H](C)Oc2ccc(NC(=O)Cc3ccccc3)cc2C(=O)N([C@@H](C)CO)C[C@@H]1C | nt | -0.7 | -1.2 | nt
OCCOCCN1CCN(C2=Nc3ccccc3Sc3ccccc32)CC1 | -4.5 | 0.8 | -0.1 | -0.6
CC(C)CCn1c(CN2CC(C)OC(C)C2)nc2c1c(=O)n(C)c(=O)n2C (stereo not drawn) | 37.2* | 1.4 | 0.7 | -1.1
CCC(=O)N1CC2(C1)CN(CC1CCCCC1)[C@@H](CO)c1c2c2ccc(OC)cc2n1C | nt | 0.2 | 1.4 | nt
CC1CN(S(=O)(=O)c2cccc(C(=O)N=c3sccn3C)c2)CC(C)O1 (stereo not drawn) | -17.0 | 2.2 | -21.0* | 0.8
COc1ccc(CCCC(=O)N/N=C\c2cccs2)cc1 | -4.9 | -2.3 | -22.9* | nt
O=C(C1CC1)N1C[C@H]2[C@@H](c3ccccc31)[C@@H](CO)N2C(=O)c1cccc(F)c1 | nt | 0.8 | 4.1 | -4.3
CO[C@@H]1CN(C)C(=O)c2ccc(NC(=O)c3ccc4c(c3)OCO4)cc2OC[C@H](C)N(CC2CC2)C[C@H]1C | nt | 0.3 | -0.6 | -1.4
NC(=NCCc1c[nH]c2ccccc12)NS(=O)(=O)c1ccc(F)cc1 | -3.7 | nt | -19.8* | nt
